Results on eight compounds are retold here after ChEMBL document CHEMBL3124750 (Bioorg Med Chem Lett, 2014).

The subject of data set [1] is Striatum. Briefly: Ratio of drug level from ipsilateral to contralateral in Wistar rat administered as iv measured after 60 mins of postinjection by MicroPET imaging analysis. The class given is ADME, organism-based. The note with it: in vivo, 1 h. The essentials:
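Anesthetized Wistar rats lesioned by AMPA injection into the right striatum 7 days earlier received the [18F] tracer i.v. for microPET. The ratio is bound tracer in the lesion divided by bound tracer in the contralateral side at 60 min post-injection.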

The subject of data set [2] is Striatum. Briefly: Drug uptake in iv dosed AMPA lesioned Wistar rat brain striatum measured after 60 mins by MicroPET imaging analysis. The class given is ADME, organism-based. The note with it: in vivo, 1 h. The method in brief:
(§1)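 MicroPET on anesthetized Wistar rats 7 days after AMPA injection into the right striatum. The [18F]-labelled tracer was given i.v.; uptake is expressed as percent injected dose per mL (% ID/mL) in the lesioned striatum or the contralateral area at 60 min.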

Data set [3] concerns Striatum. Briefly: Drug uptake in iv dosed AMPA lesioned Wistar rat brain contralateral side of striatum measured after 60 mins by MicroPET imaging analysis. The class given is ADME, organism-based. The note with it: in vivo, 1 h. The essentials:
as §1

For data set [4], the system named is Liver microsome. Briefly: Drug metabolism in rat liver microsomes assessed as retention time of hydroxylated M2 metabolite formation after 30 mins by LC-MS/MS analysis. The class given is ADME. The note with it: 0.5 h. The essentials:
(§2)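 Rat liver microsomes, 30 min incubation; metabolites detected by LC-MS and MS-MS. Chromatography: C18 column (2.1 x 150 mm, 5 µm), water/acetonitrile each with 0.05% formic acid, gradient 60:40 to 20:80 over 20 min, 200 µL/min; UV detection at 275 nm; retention times recorded.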

Data set [5] concerns Liver microsome. Briefly: Drug metabolism in rat liver microsomes assessed as retention time of deethylated M1 metabolite formation after 30 mins by LC-MS/MS analysis. Type of data set: ADME. The note with it: 0.5 h. The method in brief:
as §2

In a further data set the target is Translocator protein (Rattus norvegicus, UniProt P16257). Briefly: Displacement of [3H]PK11195 from TSPO in rat heart membrane homogenates. Type of data set: cell membranes.
The nature of data set [6]: Octanol-buffer partition coefficient, log D of the compound at pH 7.4 by HPLC method. The class given is physicochemical. The essentials: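 The HPLC retention time was converted to logD7.4 by calibration against known logD values of similar compounds. C18 column (4.6 x 20 mm, 3.5 µm); A: 5 mM MOPS/(CH3)4NOH pH 7.4; B: 5% MOPS/(CH3)4NOH (100 mM, pH 7.4) in 95% acetonitrile; gradient 98:2 to 0:100; 1.2 mL/min; 25 °C; detection at 254 nm.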

Data set [7] deals with Liver microsome. Briefly: Drug metabolism in rat liver microsomes assessed as retention time of compound after 30 mins by LC-MS/MS analysis. Type of data set: ADME. The following applies: 0.5 h. The method in brief: as §2
Data set [8] in a line: Displacement of [3H]flunitrazepam from CBR in rat cerebral cortex membrane homogenates. The class given is cell membranes. The method in brief:
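Central benzodiazepine receptor counter-screen: competition against [3H]flunitrazepam (Kd = 2.1 nM, used at 0.4 nM) on rat cerebral cortex membrane homogenates; Ki values derived.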

Data set [9] relates to Liver microsome. Briefly: Drug metabolism in rat liver microsomes assessed as retention time of hydroxylated M3 metabolite formation after 30 mins by LC-MS/MS analysis. Type of data set: ADME. The following applies: 0.5 h. The method in brief: as §2
In data set [10] the test system is Liver microsome. Briefly: Drug metabolism in rat liver microsomes assessed as retention time of dihydroxylated M4 metabolite formation after 30 mins by LC-MS/MS analysis. Type of data set: ADME. The note with it: 0.5 h. The method in brief: as §2

Chain of Translocator protein (P16257 whole entry, looked up): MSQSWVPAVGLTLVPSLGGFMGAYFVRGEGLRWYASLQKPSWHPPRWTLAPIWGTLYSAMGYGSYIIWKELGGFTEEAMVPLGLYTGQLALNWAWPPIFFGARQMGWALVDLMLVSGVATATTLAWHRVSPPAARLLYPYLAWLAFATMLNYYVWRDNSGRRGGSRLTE

As to `CCC(C)N([11CH3])C(=O)c1cc2ccccc2c(-c2ccccc2Cl)n1` (stereo not drawn), the Ratio in the data set with Striatum [1] worked out at 1.65.

As for `CCN(CC)C(=O)Cc1c(-c2ccc(C#CCCC[18F])cc2)nn2c(C)cc(C)nc12`, the Drug uptake in the data set on Striatum [2] is listed as 0.24 %ID/ml; in the data set with Striatum [3] it was 0.05 %ID/ml. Besides, in the data set on Striatum [1], the Ratio stood at 4.62.

On to `CCN(CC)C(=O)Cc1c(-c2ccc(C#CCF)cc2)nn2c(C)cc(C)nc12`, for which the Retention_time in the data set with Liver microsome [4] turned out to be 11 min; in the data set on Liver microsome [5], 11.41 min; with Liver microsome [7], 15.66 min. In addition, the inhibitory constant (Ki) was 0.54 nM on Translocator protein and greater than 1000 nM in data set [8]. In data set [6], this compound displayed a logD of 3.61.

Regarding `CCN(CC)C(=O)Cc1c(-c2ccc(C#CCCF)cc2)nn2c(C)cc(C)nc12`, the Retention_time in the data set with Liver microsome [4] was 11.19 min; with Liver microsome [5], 11.68 min; with Liver microsome [9], 10.01 min; in the data set with Liver microsome [10] it was 5.89 min; in the data set on Liver microsome [7], 15.81 min. The inhibition constant (Ki) on Translocator protein is 0.74 nM; in [8] it was greater than 1000 nM. Also, the logD in data set [6] amounted to 3.67.

As to `CCN(CC)C(=O)Cc1c(-c2ccc(C#CCCCF)cc2)nn2c(C)cc(C)nc12`, the Retention_time with Liver microsome [4] turned out to be 11.37 min; in the data set with Liver microsome [5], 12.08 min; in the data set on Liver microsome [9], 8.92 min; in the data set with Liver microsome [10] it was 3.43 min; in the data set on Liver microsome [7] it was 17.05 min. Besides, the results for the inhibitory constant (Ki) (at Translocator protein; in [8]) were 0.35 nM and greater than 1000 nM, respectively. Also, in data set [6], the logD amounted to 4.06.

Consider `CCN(CC)C(=O)Cc1c(-c2ccc(C#CCCCCF)cc2)nn2c(C)cc(C)nc12`, for which the Retention_time came out at 11.19 min in the data set on Liver microsome [4]; 11.68 min in the data set on Liver microsome [5]; 10.01 min with Liver microsome [9]; 5.89 min in the data set on Liver microsome [10]; 15.81 min in the data set on Liver microsome [7]. Moreover, the values for the inhibition constant (Ki) (at Translocator protein; in data set [8]) were 0.79 nM and greater than 1000 nM, respectively. Also, the logD in [6] was 4.35.

`CCN(CC)C(=O)Cc1c(-c2ccc(OCC[18F])cc2)nn2c(C)cc(C)nc12` [DPA-714 F-18]: the Drug uptake in the data set with Striatum [2] is reported as 0.3 %ID/ml; in the data set on Striatum [3], 0.08 %ID/ml.

Take `CCN(CC)C(=O)Cc1c(-c2ccc(OCCF)cc2)nn2c(C)cc(C)nc12` [DPA-714]: the log distribution coefficient (logD) in data set [6] was determined as 2.89. Besides, the Ki in [8] was greater than 1000 nM.
